# Experimental data of several laboratories.
# Target: Receptor tyrosine-protein kinase erbB-2 (ERBB2, Homo sapiens, UniProt P04626)
Compound,read-out,action,method,concentration,measurement,value
Cc1ccc(NC(=O)c2ccc(CN3CCN(C)CC3)cc2)cc1Nc1nc(-c2cccnc2)cs1,cell-free assay,,,0.5 µM,remaining signal,103%
CC(=O)N1CCC(c2ccc(C(=O)NC3=NCCN3)cc2C(F)(F)F)CC1,cell-free assay,,competition with immobilised ligand,1 µM,remaining binding,100%
Cc1ccc(C(=O)Nc2ccc(CN3CCN(C)CC3)c(C(F)(F)F)c2)cc1C#Cc1cnc2cccnn12,enzyme activity,inhibitor,,23.5 nM,remaining activity,44%
Cc1ccc(C(=O)NCc2ccsc2)cc1C#Cc1cn(C(C)C)c2ncnc(N)c12,enzyme activity,inhibitor,,1 µM,activity vs control,66%
CC(C)(C)c1nc(-c2cccc(NS(=O)(=O)c3c(F)cccc3F)c2F)c(-c2ccnc(N)n2)s1,enzyme activity,inhibitor,radiometric,1 µM,remaining activity,96%
Clc1ccc(Nc2nnc(Cc3ccncc3)c3ccccc23)cc1,cell-free assay,,,0.5 µM,remaining signal,101%
CCCCNc1ncc2c(-c3ccc(F)cc3)nn(C[C@H]3CC[C@H](N)CC3)c2n1,target engagement in cells,inhibitor,chemoproteomics,20 mM,inhibition,77.8%
O=C(NCc1ncc(C(F)(F)F)cc1Cl)c1ccc2c(c1)C1(CCS(=O)(=O)CC1)[C@H](C1CC1)N2S(=O)(=O)c1ccc(F)cc1,cell-free assay,,competition with immobilised ligand,1 µM,remaining binding,100%
COc1cccc2c(NCc3ccccc3)nc(-n3c(N)nc4ccccc43)nc12,target engagement in cells,inhibitor,chemoproteomics,20 mM,inhibition,32.6%
O=C(Nc1cnn(-c2csc(C(=O)NC3COC3)c2)c1)Nc1c(F)cccc1Cl,enzyme activity,inhibitor,,5 µM,remaining activity,97%
CN1CC(Oc2cnc(C#N)cc2-c2ccn3nc(NC(=O)C4CC4)cc3c2)C1,enzyme activity,inhibitor,,1 µM,inhibition,-3%
NS(=O)(=O)c1cc(NC(=O)C2(c3ccccc3Cl)CC2)ccc1Oc1cccc(Cl)c1,cell-free assay,,competition with immobilised ligand,1 µM,remaining binding,49%
CC#CC(=O)Nc1cc2c(Nc3ccc(F)c(Cl)c3)ncnc2cn1,cell-free assay,,,0.5 µM,remaining signal,2.36%
CCCOc1ccc([C@H]2[C@H](C(=O)O)[C@@H](c3ccc4c(c3)OCO4)CN2CC(=O)Nc2c(CC)cccc2CC)cc1,cell-free assay,,competition with immobilised ligand,1 µM,remaining binding,79%
Cc1ccc(NC(=O)c2ccc(C)c(C(F)(F)F)c2)cc1C#Cc1nn(C2CCC(O)CC2)c2ncnc(N)c12 (centres unmarked),cell-free assay,,,10 µM,remaining signal,4%
COc1cc2ncnc(Nc3ccc(Oc4ccccc4)c(C)c3C)c2cc1OC,enzyme activity,inhibitor,,1 µM,inhibition,76%
C[C@@H]1CN(c2cc(-c3nn(C)c4ccc(OC5(C)CC5)cc34)ncn2)C[C@H](C)O1,cell-free assay,,competition with immobilised ligand,1 µM,remaining binding,80%
C#Cc1cccc(Nc2ncnc3cc(OCCOC)c(OCCOC)cc23)c1,cell-free assay,,,0.5 µM,remaining signal,52.8%
C[C@@]1(Cc2ccc(C#N)cc2)C(=O)N(c2cc(Cl)cc(Cl)c2)c2ncc(C(=O)NC3(c4nc(C5CCC5)no4)CC3)n21,cell-free assay,,competition with immobilised ligand,1 µM,remaining binding,100%
CCCS(=O)(=O)Nc1ccc(F)c(C(=O)c2c[nH]c3ncc(-c4ccc(Cl)cc4)cc23)c1F,enzyme activity,inhibitor,,1 µM,inhibition,< 10%
Oc1ccc(-c2nc(-c3ccncc3)c(-c3ccc(F)cc3)[nH]2)cc1,cell-free assay,,,0.5 µM,remaining signal,95.5%
O=C(CSc1nc2nccnc2c(=O)n1CCc1ccccc1)Nc1nccs1,enzyme activity,inhibitor,,10 µM,inhibition,-11%
C[C@H](c1ccc(F)cc1)N(Cc1cccc(C(=O)O)c1)C(=O)c1cnc2ccccc2c1,cell-free assay,,competition with immobilised ligand,1 µM,remaining binding,100%
COc1ccc(COc2ccc(Cc3cnc(N)nc3N)cc2OC)cc1,cell-free assay,,,0.5 µM,remaining signal,106%
Nc1ncnc2occ(-c3ccc(NC(=O)Nc4cc(C(F)(F)F)ccc4F)cc3)c12,cell-free assay,inhibitor,,20 µM,remaining signal,0%
N#Cc1ccc(Nc2ccc3[nH]c(=O)[nH]c3c2)c(Cl)c1,cell-free assay,,competition with immobilised ligand,1 µM,remaining binding,100%
